According to ChEMBL document CHEMBL1141070, “Synthesis and biological activity of flurbiprofen analogues as selective inhibitors of beta-amyloid(1)(-)(42) secretion” (J Med Chem, 2005):

What was measured:
[1] = Area under curve after administration to rats at a dose of 0.5 mg/kg orally; format: ADME, organism-based; set-up: dose 0.5 mg/kg, route oral; conditions: rat, in vivo, po
[2] = biological target: T1, Amyloid-beta precursor protein (Homo sapiens, UniProt P05067); experiment: Inhibitory concentration against beta-amyloid-42 (Abeta42) secretion was evaluated in human neuroglioma cells (H4-APP695NL); format: functional, cell-based
In short: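 H4-APP695NL human neuroglioma cells (APP695 Swedish K595N/M596L) seeded at 2 × 10^5/well and grown 24 h to confluence. Increasing compound concentrations added overnight; DMSO 1% as vehicle. Supernatant Aβ42 or Aβ40 measured by electrochemiluminescence immunoassay: biotinylated 4G8 plus C-terminus-specific rabbit antibodies, captured on streptavidin beads.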
Target sequence in this assay (P05067 18-770 limits assumed): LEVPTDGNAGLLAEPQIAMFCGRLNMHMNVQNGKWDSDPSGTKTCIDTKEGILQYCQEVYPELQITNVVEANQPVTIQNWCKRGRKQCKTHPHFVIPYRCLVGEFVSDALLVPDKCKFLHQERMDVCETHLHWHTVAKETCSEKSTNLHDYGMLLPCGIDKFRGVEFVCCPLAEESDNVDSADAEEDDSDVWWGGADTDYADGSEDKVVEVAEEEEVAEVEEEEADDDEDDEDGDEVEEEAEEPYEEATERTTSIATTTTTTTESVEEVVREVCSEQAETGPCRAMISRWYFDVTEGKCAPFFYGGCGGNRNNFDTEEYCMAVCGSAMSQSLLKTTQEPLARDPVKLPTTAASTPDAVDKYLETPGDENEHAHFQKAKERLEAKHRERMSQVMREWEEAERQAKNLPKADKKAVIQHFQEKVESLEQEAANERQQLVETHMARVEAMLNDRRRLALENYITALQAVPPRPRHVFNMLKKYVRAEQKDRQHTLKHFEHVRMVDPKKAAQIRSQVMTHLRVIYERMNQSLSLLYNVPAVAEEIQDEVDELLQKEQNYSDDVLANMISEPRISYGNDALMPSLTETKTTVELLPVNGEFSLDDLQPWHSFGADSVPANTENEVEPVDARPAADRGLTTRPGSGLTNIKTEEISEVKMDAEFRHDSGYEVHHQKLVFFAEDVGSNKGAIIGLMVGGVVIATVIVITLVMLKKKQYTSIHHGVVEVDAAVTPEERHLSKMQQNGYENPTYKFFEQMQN

Cytochrome P450 2C9 = Cytochrome P450 2C9 (Homo sapiens, UniProt P11712); experiment: Interaction with human cytochrome P450 isoform 2C9 expressed in baculovirus-insect cells; format: ADME
In short: (§1)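 Microsomes from baculovirus-insect cells expressing human CYP1A2, 2C9, 2C19, 2D6 or 3A4. Compound serially diluted with an NADPH-regenerating mix (16.3 μM NADP+, 0.83 mM glucose-6-phosphate, 0.83 mM MgCl2, 0.4 U/mL G6PDH). Pre-warmed 10 min at 37 °C, then isoform-specific substrate added in 0.35 M potassium phosphate pH 7.4. Fluorometric read-out; IC50 by nonlinear regression.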

[3] = Time to achieve maximal concentration in rats after 0.2 mg/kg intravenous dose; format: ADME, organism-based; set-up: dose 0.2 mg/kg, route intravenous; conditions: rat, in vivo
[4] = Total body clearance after administration to rats at a dose of 0.2 mg/kg intravenously; format: ADME, organism-based; set-up: dose 0.2 mg/kg, route intravenous; conditions: rat, in vivo, iv
[5] = Area under curve after administration to rats at a dose of 0.2 mg/kg intravenously; format: ADME, organism-based; set-up: dose 0.2 mg/kg, route intravenous; conditions: rat, in vivo, iv
[6] = biological target: T1, Amyloid-beta precursor protein; conditions: at 100 µM
Target sequence in this assay (P05067 whole entry): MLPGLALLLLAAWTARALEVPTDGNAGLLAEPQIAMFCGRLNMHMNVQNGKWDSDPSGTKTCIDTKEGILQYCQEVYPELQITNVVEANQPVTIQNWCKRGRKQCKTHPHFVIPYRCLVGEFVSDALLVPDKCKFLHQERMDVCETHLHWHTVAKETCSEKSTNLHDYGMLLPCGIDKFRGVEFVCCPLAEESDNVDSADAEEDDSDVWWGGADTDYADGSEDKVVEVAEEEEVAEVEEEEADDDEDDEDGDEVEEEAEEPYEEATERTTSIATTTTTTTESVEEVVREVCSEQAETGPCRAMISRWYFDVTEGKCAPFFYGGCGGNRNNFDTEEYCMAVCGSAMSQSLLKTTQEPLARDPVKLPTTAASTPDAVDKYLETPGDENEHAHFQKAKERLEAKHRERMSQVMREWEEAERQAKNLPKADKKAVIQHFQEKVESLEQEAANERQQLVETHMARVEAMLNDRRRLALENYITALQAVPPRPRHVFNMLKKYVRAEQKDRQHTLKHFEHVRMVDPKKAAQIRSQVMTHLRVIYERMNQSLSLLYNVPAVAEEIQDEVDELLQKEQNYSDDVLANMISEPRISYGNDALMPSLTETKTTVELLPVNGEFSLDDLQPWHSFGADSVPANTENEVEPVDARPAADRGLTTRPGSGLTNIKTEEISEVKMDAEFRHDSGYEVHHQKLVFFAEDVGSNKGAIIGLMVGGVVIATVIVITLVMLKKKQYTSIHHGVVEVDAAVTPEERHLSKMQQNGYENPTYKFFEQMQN

[7] = Maximal concentration in rats after 0.5 mg/kg oral dose; format: ADME, organism-based; set-up: dose 0.5 mg/kg, route oral; conditions: rat, in vivo
[8] = Time to achieve maximal concentration in rats after 0.5 mg/kg oral dose; format: ADME, organism-based; set-up: dose 0.5 mg/kg, route oral; conditions: rat, in vivo
[9] = Maximal concentration in rats after 0.2 mg/kg intravenous dose; format: ADME, organism-based; set-up: dose 0.2 mg/kg, route intravenous; conditions: rat, in vivo
[10] = biological target: T2, Prostaglandin G/H synthase 1 (Rattus norvegicus) (UniProt Q63921); experiment: Percent inhibition against cyclooxygenase-1 at 100 uM in rat blood
T2 sequence (whole entry): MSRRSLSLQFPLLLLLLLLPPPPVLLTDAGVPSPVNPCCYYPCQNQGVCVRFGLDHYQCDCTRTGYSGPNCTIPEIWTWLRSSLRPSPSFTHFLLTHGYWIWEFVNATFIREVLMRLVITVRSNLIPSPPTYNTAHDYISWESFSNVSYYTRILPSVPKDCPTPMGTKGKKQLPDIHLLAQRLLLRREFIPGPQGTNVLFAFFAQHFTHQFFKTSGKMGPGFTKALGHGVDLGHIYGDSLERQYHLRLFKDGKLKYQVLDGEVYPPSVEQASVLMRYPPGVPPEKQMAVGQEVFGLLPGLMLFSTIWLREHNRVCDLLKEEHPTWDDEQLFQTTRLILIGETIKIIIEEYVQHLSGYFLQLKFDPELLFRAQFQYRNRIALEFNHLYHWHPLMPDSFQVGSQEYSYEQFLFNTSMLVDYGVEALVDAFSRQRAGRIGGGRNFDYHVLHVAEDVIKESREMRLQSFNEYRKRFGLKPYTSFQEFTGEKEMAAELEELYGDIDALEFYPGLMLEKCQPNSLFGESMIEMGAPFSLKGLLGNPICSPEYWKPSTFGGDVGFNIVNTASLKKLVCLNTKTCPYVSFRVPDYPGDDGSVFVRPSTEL
In short: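 Fresh rat whole blood preincubated 1 h at 37 °C with compound (100 μM) or DMSO (0.3% final). Stimulated 30 min with A23187 calcium ionophore; plasma thromboxane B2 measured by radioimmunoassay.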

[11] = Maximal concentration in rats after 0.5 mg/kg intravenous dose; format: ADME, organism-based; set-up: dose 0.5 mg/kg, route intravenous; conditions: rat, in vivo
[12] = Maximum time corresponding to maximum concentration after administration to rats at a dose of 2.5 mg/kg orally; format: ADME, organism-based; set-up: dose 2.5 mg/kg, route oral; conditions: rat, in vivo, po
[13] = biological target: T1, Amyloid-beta precursor protein; experiment: Inhibition of A beta 40 peptide 100 um
Target sequence in this assay (P05067 whole entry): as the sequence (P05067 whole entry) above

[14] = Area under curve after administration to rats at adose of 0.5 mg/kg intravenously; format: ADME, organism-based; set-up: dose 0.5 mg/kg, route intravenous; conditions: rat, in vivo, iv
Caco-2 = experiment: Permeability in the Caco-2 cell; high absorption; format: ADME, cell-based; conditions: human
In short: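 Caco-2 monolayers on polycarbonate Transwell inserts, 2 h at 37 °C. Apical and basolateral solutions analysed by LC-MS/MS (SRM). Papp = Cb·Vb/(C0·A·t).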

Cytochrome P450 2C19 = Cytochrome P450 2C19 (Homo sapiens, UniProt P33261); experiment: Interaction with human cytochrome P450 isoform 2C19 expressed in baculovirus-insect cells; format: ADME; in short: as §1
[15] = Total body clearance after administration to rats at a dose of 0.5 mg/kg intravenously; format: ADME, organism-based; set-up: dose 0.5 mg/kg, route intravenous; conditions: rat, in vivo, iv
[16] = Area under curve after administration to rats at adose of 2.5 mg/kg orally; format: ADME, organism-based; set-up: dose 2.5 mg/kg, route oral; conditions: rat, in vivo, po
[17] = Maximal concentration in rats after 2.5 mg/kg oral dose; format: ADME, organism-based; set-up: dose 2.5 mg/kg, route oral; conditions: rat, in vivo
[18] = Elimination phase half-life after administration to rats at a dose of 0.5 mg/kg intravenously; format: ADME, organism-based; set-up: dose 0.5 mg/kg, route intravenous; conditions: rat, in vivo, iv
[19] = Elimination phase half-life after administration to rats at a dose of 2.5 mg/kg orally; format: ADME, organism-based; set-up: dose 2.5 mg/kg, route oral; conditions: rat, in vivo, po
[20] = In vivo steady state metabolic clearance of the compound; conditions: rat
[21] = Absolute oral bioavailability after administration to rats at a dose of 2.5 mg/kg orally; conditions: rat, in vivo
[22] = Maximum time corresponding to maximum concentration after administration to rats at a dose of 0.5 mg/kg intravenously; format: ADME, organism-based; set-up: dose 0.5 mg/kg, route intravenous; conditions: rat, in vivo, iv
[23] = Concentration ratio in cerebrospinal fluid and plasma; conditions: rat
Cytochrome P450 3A4 [24] = biological target: T3, Cytochrome P450 3A4 (Homo sapiens, UniProt P08684); experiment: Inhibition of cytochrome P450 3A4 at 100 uM; activation observed; format: ADME
In short: (§2)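 Supersome microsomes from baculovirus-insect cells expressing human CYP1A2, 2C9, 2C19, 2D6 or 3A4 were used with isoform-specific fluorogenic substrates. Compounds were serially diluted with an NADP⁺/glucose-6-phosphate regenerating system in 0.35 M potassium phosphate, pH 7.4. Plates were prewarmed 10 min at 37 °C, reactions stopped with acetonitrile/Tris, and fluorescence read. IC50 was obtained by nonlinear regression.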

Cytochrome P450 3A4 [25] = biological target: T3, Cytochrome P450 3A4; experiment: Interaction with human cytochrome P450 isoform 3A4 expressed in baculovirus-insect cells; format: ADME; in short: as §2
Cytochrome P450 1A2 = biological target: T4, Cytochrome P450 1A2 (Homo sapiens, UniProt P05177); experiment: Interaction with human cytochrome P450 isoform 1A2 expressed in baculovirus-insect cells; format: ADME; in short: as §2
T4 sequence (P05177 whole entry): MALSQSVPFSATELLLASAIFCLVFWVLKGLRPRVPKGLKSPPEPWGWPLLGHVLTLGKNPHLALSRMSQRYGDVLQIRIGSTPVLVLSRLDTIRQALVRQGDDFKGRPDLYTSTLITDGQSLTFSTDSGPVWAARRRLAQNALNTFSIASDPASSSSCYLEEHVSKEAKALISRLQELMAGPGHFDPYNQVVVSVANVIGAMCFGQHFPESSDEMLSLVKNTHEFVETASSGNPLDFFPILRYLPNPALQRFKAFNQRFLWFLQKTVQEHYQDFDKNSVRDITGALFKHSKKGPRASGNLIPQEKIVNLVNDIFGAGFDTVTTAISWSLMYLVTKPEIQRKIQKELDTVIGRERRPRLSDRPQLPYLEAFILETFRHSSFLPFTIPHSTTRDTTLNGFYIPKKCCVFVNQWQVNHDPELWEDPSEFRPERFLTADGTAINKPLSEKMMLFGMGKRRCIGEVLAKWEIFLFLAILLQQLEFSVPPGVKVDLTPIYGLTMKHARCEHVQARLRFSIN

Cytochrome P450 2D6 = Cytochrome P450 2D6 (Homo sapiens, UniProt P10635); experiment: Interaction with human cytochrome P450 isoform 2D6 expressed in baculovirus-insect cells; format: ADME; in short: as §2
[26] = Absolute oral bioavailability after administration to rats at a dose of 2.5 mg/kg orally; conditions: rat, in vivo; remark: listed apart in the source
[27] = Area under curve after administration to rats at a dose of 2.5 mg/kg orally; format: ADME, organism-based; set-up: dose 2.5 mg/kg, route oral; conditions: rat, in vivo, po
[28] = Area under curve after administration to rats at a dose of 0.5 mg/kg intravenously; format: ADME, organism-based; set-up: dose 0.5 mg/kg, route intravenous; conditions: rat, in vivo, iv
[29] = Total body clearance after administration to rats at a dose of 0.5 mg/kg intravenously; conditions: rat, in vivo, iv

Chain of Cytochrome P450 2C19 (P33261 whole entry, canonical isoform): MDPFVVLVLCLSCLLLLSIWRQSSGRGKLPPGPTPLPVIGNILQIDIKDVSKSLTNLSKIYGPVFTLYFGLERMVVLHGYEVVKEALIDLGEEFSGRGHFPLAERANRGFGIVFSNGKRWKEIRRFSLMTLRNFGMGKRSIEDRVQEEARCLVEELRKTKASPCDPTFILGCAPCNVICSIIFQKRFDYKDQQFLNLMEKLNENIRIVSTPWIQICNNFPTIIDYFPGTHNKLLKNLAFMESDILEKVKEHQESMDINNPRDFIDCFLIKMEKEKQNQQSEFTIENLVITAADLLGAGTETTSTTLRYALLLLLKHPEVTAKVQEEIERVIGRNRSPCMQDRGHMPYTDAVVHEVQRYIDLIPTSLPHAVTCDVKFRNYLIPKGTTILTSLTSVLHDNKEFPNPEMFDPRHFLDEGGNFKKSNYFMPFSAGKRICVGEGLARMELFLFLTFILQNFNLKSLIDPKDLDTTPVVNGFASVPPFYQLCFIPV
Chain of Cytochrome P450 2C9 (P11712 whole entry, canonical isoform): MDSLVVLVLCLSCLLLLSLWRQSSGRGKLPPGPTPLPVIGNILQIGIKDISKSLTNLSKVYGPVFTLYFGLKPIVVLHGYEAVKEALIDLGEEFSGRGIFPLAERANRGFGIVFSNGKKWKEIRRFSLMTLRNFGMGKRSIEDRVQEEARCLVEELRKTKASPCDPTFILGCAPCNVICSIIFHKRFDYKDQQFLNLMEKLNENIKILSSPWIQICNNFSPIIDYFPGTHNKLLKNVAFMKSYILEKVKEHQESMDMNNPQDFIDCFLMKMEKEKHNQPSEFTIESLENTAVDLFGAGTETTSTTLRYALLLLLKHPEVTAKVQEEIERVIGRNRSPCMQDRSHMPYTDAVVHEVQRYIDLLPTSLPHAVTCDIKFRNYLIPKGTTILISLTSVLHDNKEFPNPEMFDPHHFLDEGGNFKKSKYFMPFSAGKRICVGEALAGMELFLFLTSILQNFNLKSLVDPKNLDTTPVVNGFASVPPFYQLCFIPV
T3 sequence (P08684 whole entry, canonical isoform): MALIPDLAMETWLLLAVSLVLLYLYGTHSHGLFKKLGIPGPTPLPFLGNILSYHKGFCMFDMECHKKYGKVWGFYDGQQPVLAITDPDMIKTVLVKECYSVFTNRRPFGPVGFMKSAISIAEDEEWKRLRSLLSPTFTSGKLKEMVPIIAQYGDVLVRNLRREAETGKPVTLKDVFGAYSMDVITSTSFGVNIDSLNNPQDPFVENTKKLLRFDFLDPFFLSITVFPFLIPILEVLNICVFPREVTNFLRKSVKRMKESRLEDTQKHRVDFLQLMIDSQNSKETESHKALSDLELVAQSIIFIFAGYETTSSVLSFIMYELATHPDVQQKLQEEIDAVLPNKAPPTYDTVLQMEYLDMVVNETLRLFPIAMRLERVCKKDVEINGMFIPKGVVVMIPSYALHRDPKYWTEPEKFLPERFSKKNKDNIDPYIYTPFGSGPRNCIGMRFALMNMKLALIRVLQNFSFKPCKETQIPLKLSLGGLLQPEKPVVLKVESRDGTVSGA
Chain of Cytochrome P450 2D6 (P10635 whole entry, canonical isoform): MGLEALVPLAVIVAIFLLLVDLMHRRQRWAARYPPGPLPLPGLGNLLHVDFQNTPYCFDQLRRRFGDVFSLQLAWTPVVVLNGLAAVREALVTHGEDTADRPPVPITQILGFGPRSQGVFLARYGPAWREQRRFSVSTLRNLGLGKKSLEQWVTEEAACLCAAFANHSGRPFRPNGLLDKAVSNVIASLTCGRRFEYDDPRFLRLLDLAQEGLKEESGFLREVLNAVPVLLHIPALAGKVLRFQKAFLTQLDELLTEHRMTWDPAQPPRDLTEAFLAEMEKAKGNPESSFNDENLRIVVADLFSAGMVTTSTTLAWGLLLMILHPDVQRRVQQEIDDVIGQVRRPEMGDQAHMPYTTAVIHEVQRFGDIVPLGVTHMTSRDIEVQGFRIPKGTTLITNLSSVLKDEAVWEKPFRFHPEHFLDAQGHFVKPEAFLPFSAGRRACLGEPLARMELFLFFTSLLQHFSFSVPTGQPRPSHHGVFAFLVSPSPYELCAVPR

SMILES	IC50 [2]	IC50 (Cytochrome P450 2C9)	inhibition [6]	inhibition [10]	Cmax [11]	IC50 (Cytochrome P450 2C19)	Cmax [17]	half-life [19]	Clearance [20]	also measured
O=C(O)C1(c2ccc(-c3ccc(OC4CCC(C(F)(F)F)CC4)cc3)c(F)c2)CC1 (centres undefined)	20 µM	17.7 µM	70%	–	–	–	–	–	–	AUC [1]: 6 µg/h/mL; Tmax [3]: 0.25 h; Clearance [4]: 18.8 mL/h/kg; AUC [5]: 11 µg/h/mL; Cmax [7]: 300 ng/mL; Tmax [8]: 8 h; Cmax [9]: 600 ng/mL
O=C(O)C1(c2ccc(-c3ccc(C(F)(F)F)cc3)c(F)c2)CC1	111 µM	–	55%	< 1%	14400 ng/mL	71 µM	54900 ng/mL	32.8 h	0.52 mL/h	Tmax [12]: 4 h; Inhibition [13]: 22%; AUC [14]: 575 µg/h/mL; Absoption (Caco-2): High; Clearance [15]: 0.9 mL/h/kg; AUC [16]: 2613 µg/h/mL; half-life [18]: 36.2 h; bioavailability [21]: 90.9%; Tmax [22]: 4.8 min; Ratio [23]: 1.8%
O=C(O)C1(c2ccc(-c3ccc(C4CCCCC4)cc3)c(F)c2)CC1	–	–	60%	12%	–	–	–	–	–	IC50 (Cytochrome P450 3A4 [24]): 59 µM
CC1(C)CC(Oc2ccc(-c3ccc(C4(C(=O)O)CC4)cc3F)cc2)CC(C)(C)C1	11 µM	15 µM	97%	–	–	33 µM	–	–	134 mL/h	IC50 (Cytochrome P450 3A4 [25]): 27 µM; IC50 (Cytochrome P450 1A2): 26 µM; IC50 (Cytochrome P450 2D6): 30 µM
O=C(O)C1(c2ccc(-c3ccc(Cl)c(Cl)c3)c(F)c2)CC1	41 µM	38 µM	79%	< 1%	6100 ng/mL	25 µM	16200 ng/mL	20.7 h	1.5 mL/h	bioavailability [26]: 50.2%; AUC [27]: 435 µg/h/mL; Absorption (Caco-2): High; AUC [28]: 173 µg/h/mL; Clearance [29]: 2.9 mL/h/kg; T1/2 [19]: 20.7 h
